Experimental data reported in ChEMBL document CHEMBL1255410, “Activity of the investigational fluoroquinolone finafloxacin against ciprofloxacin-sensitive and -resistant Acinetobacter baumannii isolates” (2010).
In brackets after ≈: the same amount, converted by molar mass.

Experiments:
Acinetobacter baumannii [1] = assay: Antimicrobial activity against Acinetobacter baumannii isolate 2 at pH 7.2; format: functional
How it was run: (§1)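 MIC by agar dilution on Mueller-Hinton agar under standard conditions (pH 7.2), against isolates with characterized gyrA/parC genes. Agar pH was checked after solidifying. Plates for both drugs were prepared the same day from freshly made media, and MICs were determined simultaneously with the pH 5.8 set.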

Acinetobacter baumannii [2] = assay: Antimicrobial activity against Acinetobacter baumannii isolate 7 at pH 7.2; format: functional
How it was run: (§2)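 Agar dilution MIC on Mueller-Hinton agar under standard conditions (pH 7.2). Antibiotic-containing plates were made the same day from freshly prepared medium. Agar pH was checked after solidifying. Both fluoroquinolones were tested simultaneously against A. baumannii isolates with characterized gyrA/parC genes. MICs are in μg/ml.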

Acinetobacter baumannii [3] = assay: Antimicrobial activity against Acinetobacter baumannii isolate 8 at pH 7.2; format: functional; how it was run: as §2
Acinetobacter baumannii [4] = assay: Antimicrobial activity against Acinetobacter baumannii isolate 9 at pH 7.2; format: functional; how it was run: as §2
Acinetobacter baumannii [5] = assay: Antimicrobial activity against Acinetobacter baumannii isolate 11 at pH 7.2; format: functional; how it was run: as §1
Acinetobacter baumannii [6] = assay: Antimicrobial activity against Acinetobacter baumannii isolate 12 at pH 7.2; format: functional; how it was run: as §1
Acinetobacter baumannii [7] = assay: Antimicrobial activity against Acinetobacter baumannii isolate 13 at pH 7.2; format: functional; how it was run: as §1
Acinetobacter baumannii [8] = assay: Antimicrobial activity against Acinetobacter baumannii isolate 14 at pH 7.2; format: functional; how it was run: as §1
Acinetobacter baumannii [9] = assay: Antimicrobial activity against Acinetobacter baumannii isolate 15 at pH 7.2; format: functional; how it was run: as §1
Acinetobacter baumannii [10] = assay: Antimicrobial activity against Acinetobacter baumannii isolate 18 at pH 7.2; format: functional; how it was run: as §1
Acinetobacter baumannii [11] = assay: Antimicrobial activity against Acinetobacter baumannii isolate 20 harboring GyrA Ser83-Leu mutation at pH 7.2; format: functional; how it was run: as §1
Acinetobacter baumannii [12] = assay: Antimicrobial activity against Acinetobacter baumannii isolate 24 harboring GyrA Ser83-Leu mutation at pH 7.2; format: functional; how it was run: as §1
Acinetobacter baumannii [13] = assay: Antimicrobial activity against Acinetobacter baumannii isolate 29 harboring GyrA Ser83-Leu mutation at pH 7.2; format: functional; how it was run: as §1
Acinetobacter baumannii [14] = assay: Antimicrobial activity against Acinetobacter baumannii isolate 38 harboring GyrA Ser83-Leu mutation at pH 7.2; format: functional
How it was run: (§3)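 Agar dilution MIC on Mueller-Hinton agar. For the acidic condition, HCl was added to bring the agar to pH 5.8 before pouring the antibiotic plates, and the pH was checked after the agar set. The standard condition was pH 7.2. Both drugs' plates were made the same day from fresh medium, and MICs were read at the same time.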

Acinetobacter baumannii [15] = assay: Antimicrobial activity against Acinetobacter baumannii isolate 41 harboring GyrA Ser83-Leu mutation at pH 7.2; format: functional; how it was run: as §3
Acinetobacter baumannii [16] = assay: Antimicrobial activity against Acinetobacter baumannii isolate 42 harboring GyrA Ser83-Leu mutation at pH 7.2; format: functional; how it was run: as §3
Acinetobacter baumannii [17] = assay: Antimicrobial activity against Acinetobacter baumannii isolate 57 harboring GyrA Ser83-Leu and ParC Ser80-Phe mutation at pH 7.2; format: functional; how it was run: as §2
Acinetobacter baumannii [18] = assay: Antimicrobial activity against Acinetobacter baumannii isolate 59 harboring GyrA Ser83-Leu and ParC Glu84-Lys mutation at pH 7.2; format: functional; how it was run: as §2
Acinetobacter baumannii [19] = assay: Antimicrobial activity against Acinetobacter baumannii isolate 61 harboring GyrA Ser83-Leu and ParC Ser80-Leu mutation at pH 7.2; format: functional; how it was run: as §2
Acinetobacter baumannii [20] = assay: Antimicrobial activity against Acinetobacter baumannii isolate 63 harboring GyrA Ser83-Leu and ParC Glu84-Lys mutation at pH 7.2; format: functional; how it was run: as §2
Acinetobacter baumannii [21] = assay: Antimicrobial activity against Acinetobacter baumannii isolate 2 at pH 5.8; format: functional
How it was run: (§4)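 MIC by agar dilution on Mueller-Hinton agar acidified to pH 5.8 with HCl before antibiotic-containing plates were poured. Agar pH was rechecked once the agar had solidified. Isolates had characterized gyrA/parC genes. Plates for both drugs were made the same day from fresh media, and MICs were read in parallel with the standard-pH set.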

Acinetobacter baumannii [22] = assay: Antimicrobial activity against Acinetobacter baumannii isolate 3 at pH 5.8; format: functional; how it was run: as §4
Acinetobacter baumannii [23] = assay: Antimicrobial activity against Acinetobacter baumannii isolate 6 at pH 5.8; format: functional
How it was run: (§5)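 Agar dilution MIC on Mueller-Hinton agar acidified to pH 5.8 with HCl before the antibiotic-containing plates were poured. Agar pH was checked after solidifying. Plates were made the same day from fresh medium. Both fluoroquinolones were tested simultaneously against A. baumannii isolates with characterized gyrA/parC genes. MICs are in μg/ml.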

Acinetobacter baumannii [24] = assay: Antimicrobial activity against Acinetobacter baumannii isolate 8 at pH 5.8; format: functional; how it was run: as §5
Acinetobacter baumannii [25] = assay: Antimicrobial activity against Acinetobacter baumannii isolate 12 at pH 5.8; format: functional; how it was run: as §4
Acinetobacter baumannii [26] = assay: Antimicrobial activity against Acinetobacter baumannii isolate 13 at pH 5.8; format: functional; how it was run: as §4
Acinetobacter baumannii [27] = assay: Antimicrobial activity against Acinetobacter baumannii isolate 14 at pH 5.8; format: functional; how it was run: as §4
Acinetobacter baumannii [28] = assay: Antimicrobial activity against Acinetobacter baumannii isolate 15 at pH 5.8; format: functional; how it was run: as §4
Acinetobacter baumannii [29] = assay: Antimicrobial activity against Acinetobacter baumannii isolate 17 at pH 5.8; format: functional; how it was run: as §4
Acinetobacter baumannii [30] = assay: Antimicrobial activity against Acinetobacter baumannii isolate 19 harboring GyrA Ser83-Leu mutation at pH 5.8; format: functional; how it was run: as §4
Acinetobacter baumannii [31] = assay: Antimicrobial activity against Acinetobacter baumannii isolate 20 harboring GyrA Ser83-Leu mutation at pH 5.8; format: functional; how it was run: as §4
Acinetobacter baumannii [32] = assay: Antimicrobial activity against Acinetobacter baumannii isolate 26 harboring GyrA Ser83-Leu mutation at pH 5.8; format: functional; how it was run: as §4
Acinetobacter baumannii [33] = assay: Antimicrobial activity against Acinetobacter baumannii isolate 27 harboring GyrA Ser83-Leu mutation at pH 5.8; format: functional; how it was run: as §4
Acinetobacter baumannii [34] = assay: Antimicrobial activity against Acinetobacter baumannii isolate 34 harboring GyrA Ser83-Leu mutation at pH 5.8; format: functional; how it was run: as §3
Acinetobacter baumannii [35] = assay: Antimicrobial activity against Acinetobacter baumannii isolate 35 harboring GyrA Ser83-Leu mutation at pH 5.8; format: functional; how it was run: as §3
Acinetobacter baumannii [36] = assay: Antimicrobial activity against Acinetobacter baumannii isolate 37 harboring GyrA Ser83-Leu mutation at pH 5.8; format: functional; how it was run: as §3
Acinetobacter baumannii [37] = assay: Antimicrobial activity against Acinetobacter baumannii isolate 42 harboring GyrA Ser83-Leu mutation at pH 5.8; format: functional; how it was run: as §3
Acinetobacter baumannii [38] = assay: Antimicrobial activity against Acinetobacter baumannii isolate 48 harboring GyrA Ser83-Leu and ParC Ser80-Leu mutation at pH 5.8; format: functional; how it was run: as §3
Acinetobacter baumannii [39] = assay: Antimicrobial activity against Acinetobacter baumannii isolate 49 harboring GyrA Ser83-Leu and ParC Ser80-Leu mutation at pH 5.8; format: functional; how it was run: as §3
Acinetobacter baumannii [40] = assay: Antimicrobial activity against Acinetobacter baumannii isolate 55 harboring GyrA Ser83-Leu and ParC Ser80-Leu mutation at pH 5.8; format: functional; how it was run: as §3
Acinetobacter baumannii [41] = assay: Antimicrobial activity against Acinetobacter baumannii isolate 56 harboring GyrA Ser83-Leu and ParC Ser80-Leu mutation at pH 5.8; format: functional; how it was run: as §5
Acinetobacter baumannii [42] = assay: Antimicrobial activity against Acinetobacter baumannii isolate 57 harboring GyrA Ser83-Leu and ParC Ser80-Phe mutation at pH 5.8; format: functional; how it was run: as §5
Acinetobacter baumannii [43] = assay: Antimicrobial activity against adeB overexpressing Acinetobacter baumannii isolate 67 harboring GyrA Ser83-Leu and ParC Ser80-Leu mutation at pH 5.8; format: functional; how it was run: as §5
Acinetobacter baumannii [44] = assay: Antimicrobial activity against Acinetobacter baumannii isolate 60 harboring GyrA Ser83-Leu and ParC Ser80-Leu mutation at pH 5.8

SMILES: N#Cc1c(N2C[C@@H]3NCCO[C@H]3C2)c(F)cc2c(=O)c(C(=O)O)cn(C3CC3)c12 [FINAFLOXACIN]
- MIC (Acinetobacter baumannii [1]): 0.5 µg/mL (≈ 1.26 µM)
- MIC (Acinetobacter baumannii [2]): 0.25 µg/mL (≈ 0.628 µM)
- MIC (Acinetobacter baumannii [3]): 0.25 µg/mL (≈ 0.628 µM)
- MIC (Acinetobacter baumannii [4]): 0.25 µg/mL (≈ 0.628 µM)
- MIC (Acinetobacter baumannii [5]): 0.25 µg/mL (≈ 0.628 µM)
- MIC (Acinetobacter baumannii [6]): 1 µg/mL (≈ 2.51 µM)
- MIC (Acinetobacter baumannii [7]): 1 µg/mL (≈ 2.51 µM)
- MIC (Acinetobacter baumannii [8]): 1 µg/mL (≈ 2.51 µM)
- MIC (Acinetobacter baumannii [9]): 1 µg/mL (≈ 2.51 µM)
- MIC (Acinetobacter baumannii [10]): 1 µg/mL (≈ 2.51 µM)
- MIC (Acinetobacter baumannii [11]): 1 µg/mL (≈ 2.51 µM)
- MIC (Acinetobacter baumannii [12]): 16 µg/mL (≈ 40.2 µM)
- MIC (Acinetobacter baumannii [13]): 32 µg/mL (≈ 80.3 µM)
- MIC (Acinetobacter baumannii [14]): 16 µg/mL (≈ 40.2 µM)
- MIC (Acinetobacter baumannii [15]): 16 µg/mL (≈ 40.2 µM)
- MIC (Acinetobacter baumannii [16]): 16 µg/mL (≈ 40.2 µM)
- MIC (Acinetobacter baumannii [17]): 32 µg/mL (≈ 80.3 µM)
- MIC (Acinetobacter baumannii [18]): 64 µg/mL (≈ 161 µM)
- MIC (Acinetobacter baumannii [19]): 64 µg/mL (≈ 161 µM)
- MIC (Acinetobacter baumannii [20]): 64 µg/mL (≈ 161 µM)
- MIC (Acinetobacter baumannii [21]): 0.12 µg/mL (≈ 0.301 µM)
- MIC (Acinetobacter baumannii [22]): 0.06 µg/mL (≈ 0.151 µM)
- MIC (Acinetobacter baumannii [23]): 0.06 µg/mL (≈ 0.151 µM)
- MIC (Acinetobacter baumannii [24]): 0.12 µg/mL (≈ 0.301 µM)
- MIC (Acinetobacter baumannii [25]): 0.12 µg/mL (≈ 0.301 µM)
- MIC (Acinetobacter baumannii [26]): 0.12 µg/mL (≈ 0.301 µM)
- MIC (Acinetobacter baumannii [27]): 0.25 µg/mL (≈ 0.628 µM)
- MIC (Acinetobacter baumannii [28]): 0.12 µg/mL (≈ 0.301 µM)
- MIC (Acinetobacter baumannii [29]): 0.12 µg/mL (≈ 0.301 µM)
- MIC (Acinetobacter baumannii [30]): 0.12 µg/mL (≈ 0.301 µM)
- MIC (Acinetobacter baumannii [31]): 0.06 µg/mL (≈ 0.151 µM)
- MIC (Acinetobacter baumannii [32]): 2 µg/mL (≈ 5.02 µM)
- MIC (Acinetobacter baumannii [33]): 1 µg/mL (≈ 2.51 µM)
- MIC (Acinetobacter baumannii [34]): 2 µg/mL (≈ 5.02 µM)
- MIC (Acinetobacter baumannii [35]): 2 µg/mL (≈ 5.02 µM)
- MIC (Acinetobacter baumannii [36]): 2 µg/mL (≈ 5.02 µM)
- MIC (Acinetobacter baumannii [37]): 2 µg/mL (≈ 5.02 µM)
- MIC (Acinetobacter baumannii [38]): 2 µg/mL (≈ 5.02 µM)
- MIC (Acinetobacter baumannii [39]): 2 µg/mL (≈ 5.02 µM)
- MIC (Acinetobacter baumannii [40]): 4 µg/mL (≈ 10 µM)
- MIC (Acinetobacter baumannii [41]): 4 µg/mL (≈ 10 µM)
- MIC (Acinetobacter baumannii [42]): 4 µg/mL (≈ 10 µM)
- MIC (Acinetobacter baumannii [43]): 4 µg/mL (≈ 10 µM)
- MIC (Acinetobacter baumannii [44]): 8 µg/mL (≈ 20.1 µM)
